Results of several laboratories.
Compare with care: the assays were run in different laboratories.
Target: Serine/threonine-protein kinase LATS2 (LATS2, Homo sapiens, UniProt Q9NRM7)
Sequence (Q9NRM7 1-1088, as in one of the studies): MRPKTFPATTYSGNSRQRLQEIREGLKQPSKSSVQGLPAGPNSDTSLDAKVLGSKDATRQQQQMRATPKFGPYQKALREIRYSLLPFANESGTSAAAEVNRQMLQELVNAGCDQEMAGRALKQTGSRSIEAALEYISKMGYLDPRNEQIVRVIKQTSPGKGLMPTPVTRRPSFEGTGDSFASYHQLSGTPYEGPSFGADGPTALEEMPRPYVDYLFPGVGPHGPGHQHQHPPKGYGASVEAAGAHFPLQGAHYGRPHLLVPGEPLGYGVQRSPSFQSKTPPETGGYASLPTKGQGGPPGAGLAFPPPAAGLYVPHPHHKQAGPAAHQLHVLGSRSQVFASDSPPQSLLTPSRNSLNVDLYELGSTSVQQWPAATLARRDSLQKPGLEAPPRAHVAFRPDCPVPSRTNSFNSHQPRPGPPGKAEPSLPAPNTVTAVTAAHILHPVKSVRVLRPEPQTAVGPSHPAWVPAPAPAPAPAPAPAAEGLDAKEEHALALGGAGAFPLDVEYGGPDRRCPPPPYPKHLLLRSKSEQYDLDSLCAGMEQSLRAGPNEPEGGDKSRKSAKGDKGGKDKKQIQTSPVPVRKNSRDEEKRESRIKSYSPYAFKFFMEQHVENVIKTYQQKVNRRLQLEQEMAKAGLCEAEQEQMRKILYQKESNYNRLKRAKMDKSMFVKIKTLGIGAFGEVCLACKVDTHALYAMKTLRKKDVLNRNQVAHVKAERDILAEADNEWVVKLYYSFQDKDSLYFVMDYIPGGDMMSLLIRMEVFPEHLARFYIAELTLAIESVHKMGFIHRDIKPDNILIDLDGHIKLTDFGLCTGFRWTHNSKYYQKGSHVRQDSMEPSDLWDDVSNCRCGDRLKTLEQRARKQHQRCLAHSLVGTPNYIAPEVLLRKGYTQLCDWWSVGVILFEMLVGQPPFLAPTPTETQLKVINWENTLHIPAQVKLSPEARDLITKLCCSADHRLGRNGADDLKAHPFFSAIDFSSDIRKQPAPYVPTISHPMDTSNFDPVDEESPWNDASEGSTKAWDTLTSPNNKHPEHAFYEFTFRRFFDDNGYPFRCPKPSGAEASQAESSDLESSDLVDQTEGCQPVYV

| SMILES | test | conditions | remaining binding [%] |
| --- | --- | --- | --- |
| O=C(c1ccc(Nc2ncc(Cl)c(-c3ccc(Cl)s3)n2)cc1)N1CCC(N2CCCC2)CC1 | binding, competition with immobilised ligand | 1 µM | 3.8 |
| O=C1CCc2cc(Nc3cc(OC4CCOCC4)c([N+](=O)[O-])cc3Cl)ccc2N1 | cell-free assay, competition with immobilised ligand | 1 µM | 80 |
| Cc1cnc(Nc2ccc(C(=O)N3CCC(N4CCCC4)CC3)cc2)nc1-c1cc2ccccc2s1 | binding, competition with immobilised ligand | 1 µM | 44 |
| COc1ncc2cc3ccccc3nc2c1C#N | cell-free assay, competition with immobilised ligand | 5 µM | 90 |
| Cn1nc(C(=O)NCc2ccc(C(=O)O)cc2)cc1-c1ccc2[nH]ccc2c1 | cell-free assay, competition with immobilised ligand | 0.1 µM | 100 |
| F[C@@H]1CCN(c2nccc(-c3cnn4ncccc34)n2)C1 | binding | 1 µM | 100 |
| CCN1CCN(Cc2ccc(C(=O)Nc3ccc(C)c(Oc4ccc5c(c4)CC(=O)N5)c3)cc2C(F)(F)F)CC1 | binding, competition with immobilised ligand | 1 µM | 100 |
| CN(C)c1nccc(-c2cnn3ncccc23)n1 | binding | 1 µM | 64 |
| Nc1ncc2c(n1)-c1c([nH]c3ccc(C#CC4CC4)cc13)CCCC2 | binding, competition with immobilised ligand | 1 µM | 91 |
| C[C@@H]1CCN(c2nccc(-c3cnn4ncccc34)n2)C1 | binding | 1 µM | 93 |
| Cc1nccc(COC(=O)N2C[C@@H]3[C@@H](CNC(=O)c4ccc5[nH]nnc5c4)[C@@H]3C2)n1 | cell-free assay, competition with immobilised ligand | 1 µM | 97 |
| COc1cnc(Nc2cccc(S(N)(=O)=O)c2)nc1N1CCN(c2ccccc2)C(=O)C1 | binding, competition with immobilised ligand | 1 µM | 100 |
| CN(C)CC#Cc1ccc(OCCCc2sc(N3CCc4cccc(C(=O)Nc5nc6ccccc6s5)c4C3)nc2C(=O)O)c(F)c1 | cell-free assay, competition with immobilised ligand | 1 µM | 95 |
| O=C(Nc1c[nH]nc1C(=O)NC1CCNCC1)c1cc(F)cc(F)c1 | binding, competition with immobilised ligand | 1 µM | 94 |
| N[C@H]1CCN(c2nccc(-c3cnn4ncccc34)n2)C1 | binding | 1 µM | 74 |
| FC(F)(F)c1ccc2c(c1)nc(-c1cccnc1)n2C1CC1 | cell-free assay, competition with immobilised ligand | 1 µM | 100 |
| CN(c1nccc(-c2cnn3ncccc23)n1)C1CC1 | binding | 1 µM | 100 |
| CCCCN(CCCC)C(=O)CN1C[C@@H](c2cc(OC)c3c(c2)OCO3)[C@H](C(=O)O)[C@H]1CC(C)(C)CCC | cell-free assay, competition with immobilised ligand | 1 µM | 100 |
| COc1ccnn2ncc(-c3ccnc(N(C)C)n3)c12 | binding | 1 µM | 100 |
| CNC(=O)[C@@H]1CC[C@@H](n2c(-c3ccc4cnccc4c3)nc3ccc(C(=O)NCc4cccc(C(N)=O)c4)cc32)C1 | binding, competition with immobilised ligand | 1 µM | 100 |
